ADAM17 inh: inhibits human ADAM17 | 370,000 compounds, 0.83% hits | recombinant ADAM17, EDANS/DABCYL FRET peptide cleavage | inhibition, % at 6.95 µM | P78536;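 active = inhibition above the mean of compounds lying between control limits plus 3 SD, set per campaign, cut at about 8.5% in these data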
Target sequence (P78536 215-824 limits assumed): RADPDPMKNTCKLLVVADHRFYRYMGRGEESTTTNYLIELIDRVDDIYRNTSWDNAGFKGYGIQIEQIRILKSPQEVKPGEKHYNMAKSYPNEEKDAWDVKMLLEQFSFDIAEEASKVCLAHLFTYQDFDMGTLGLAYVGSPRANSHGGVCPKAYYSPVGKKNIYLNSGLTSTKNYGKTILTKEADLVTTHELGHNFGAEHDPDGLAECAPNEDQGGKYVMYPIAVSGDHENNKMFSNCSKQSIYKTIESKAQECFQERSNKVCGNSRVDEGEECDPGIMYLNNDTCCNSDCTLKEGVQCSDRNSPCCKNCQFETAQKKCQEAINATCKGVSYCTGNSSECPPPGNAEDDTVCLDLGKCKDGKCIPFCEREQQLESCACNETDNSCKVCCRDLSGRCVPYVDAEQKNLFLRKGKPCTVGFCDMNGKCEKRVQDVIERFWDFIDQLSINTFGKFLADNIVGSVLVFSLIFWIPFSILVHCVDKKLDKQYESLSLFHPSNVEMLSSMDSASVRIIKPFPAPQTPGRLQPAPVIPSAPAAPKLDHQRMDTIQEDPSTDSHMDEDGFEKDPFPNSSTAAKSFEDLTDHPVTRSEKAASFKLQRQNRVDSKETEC
DDE Tn7 FP inh: DD(E)-Tn7 binding inhibition, primary FP screen; FP displacement of FITC-Tn7 peptide from fibrin DD(E); 0% = median of compound wells per plate; 370,000 compounds, 0.13% hits; AID 720508; inhibition, % at 8.3 µM;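 active = inhibition above the mean of compounds falling within the control limits plus 3 SD of them, cut at about 14% in these data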
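Assay system: Human fibrin DD(E) protein | Medium: Tris buffer with calcium and detergent, pH 7.8 | Reagent: 0.1 µM fluorescent Tn7 | Compound dosing: Single point at 8.3 µM | Times: 10 min preincubation, 3 h with tracer, room temperature | Detection: Fluorescence polarization of the labelled Tn7 tracer | Controls: Aha-Tn7 high control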
DDE Tn6 FP inh: DD(E)-Tn6 binding inhibition, primary FP screen | P02675 | Fibrin DD(E) TRITC-Tn6 fluorescence polarization displacement | inhibition, % at 8.3 µM | 370,000 compounds, 0.21% hits | AID 720509;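 active = inhibition above a per-campaign cutoff: mean of compounds within control limits plus 3 SD, cut at about 15% in these data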
MT1-MMP act inh: blocks activation of human MT1-MMP. HT1080 RFP-PRO-GFP cells, GFP/RFP ratio fluorescence, overnight; percent of plate control window, DMSO zero. GFP/RFP ratio change, % at 20 µM. 360,000 compounds, 0.061% hits. AID 651647;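 active = GFP/RFP ratio change of at least 30% with cell ATP level not reduced by more than half and red fluorescence within 50% of control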
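Assay system – RFP-PRO-GFP reporter HT1080 cells · Compound dosing – single dose of 20 µM compound, 1% DMSO final · Incubation – overnight compound exposure at 37 °C · Measure – GFP/RFP fluorescence ratio · Benchmarks – DMSO wells and RFP-L50D-GFP cells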
ADAM10 inh: inhibitors of human ADAM10; O14672; AID 720582; recombinant ADAM10, EDANS/DABCYL FRET peptide cleavage, 3 h; 370,000 compounds, 0.62% hits; inhibition, % at 7 µM;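 active = inhibition above a per-campaign cutoff equal to the mean of compounds falling between control-based bounds plus 3 SD, cut at about 20% in these data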
ADAM10 confirm: human ADAM10 inhibition, confirmation. inhibition, % at 6.95 µM. shares compounds with ADAM10 inh. 2,100 compounds, 1% hits. ADAM10 QFRET peptide cleavage, EDANS fluorescence;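 active = inhibition above about 20% chosen separately for each screening run, limit read from the data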
ADAM17 counter: ADAM17 inhibition, counter-screen for ADAM10 exosite hits. shares compounds with ADAM10 inh. ADAM17 QFRET peptide cleavage, EDANS fluorescence. inhibition, % at 6.95 µM. 2,100 compounds, 0.5% hits. AID 743214;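 active = mean triplicate inhibition above the solvent-only control wells' mean plus 3 SD, cut at about 12% in these data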
ADAM10 counter: inhibits human ADAM10 in ADAM17 exosite counter-screen; AID 743256; recombinant ADAM10, EDANS/DABCYL FRET peptide cleavage, 3 h; 2,900 compounds, 47% hits; inhibition, % at 6.95 µM; shares compounds with ADAM17 inh;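 active = mean inhibition over the triplicate runs exceeds the activity threshold set in the earlier primary screen, cut at about 20% in these data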
ADAM17 confirm: confirmation of inhibitors of human ADAM17; 2,900 compounds, 65% hits; recombinant ADAM17, EDANS/DABCYL QFRET peptide cleavage; shares compounds with ADAM17 inh; inhibition, % at 6.95 µM;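 active = mean inhibition across replicates above the hit cutoff set in the primary screen, cut at about 8.5% in these data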
Hits are given with their value; n = inactive; x = no result given. Hits are enriched below; roughly 1.6% of the tested compounds scored in any of these assays.

SMILES	ADAM17 inh	DDE Tn7 FP inh	DDE Tn6 FP inh	MT1-MMP act inh	ADAM10 inh	ADAM10 confirm	ADAM17 counter	ADAM10 counter	ADAM17 confirm
C[C@@H]1CN([C@H](C)CO)C(=O)Cc2cc(NS(=O)(=O)c3ccc(F)cc3)ccc2O[C@H]1CN(C)Cc1ccc(C(=O)O)cc1	n	n	n	n	n	x	x	x	x
CCOc1ccc(-c2[nH]ncc2-c2ccc(OC)c(OC)c2)c(O)c1	n	n	n	n	n	x	x	x	x
C[C@H](CO)N1C[C@H](C)[C@@H](CN(C)C(=O)Nc2cccc(C(F)(F)F)c2)OCc2cn(nn2)CCCC1=O	n	n	n	x	n	x	x	x	x
O=C(NC1CCCC1)C(c1ccncc1)N(CC1CCCO1)C(=O)Cn1nnc(-c2cccs2)n1 (configuration not stated)	n	n	n	n	n	x	x	x	x
NC(CCc1ccccc1)c1csc(NC(=O)Nc2ccccc2Oc2ccccc2)n1 (configuration not stated)	14.0	n	n	n	29.3	n	n	23.2	12.7
COc1ccc(CNC(=O)CN(Cc2ccccc2)S(=O)(=O)c2ccc(Cl)cc2)cc1	20.9	n	n	n	28.9	n	n	n	10.2
CC(C)C[C@H](NC(=O)c1nc[nH]c1C(=O)NCc1ccccc1)C(=O)OCc1ccccc1	10.3	n	n	n	25.4	n	n	34.7	15.7
O=C(Nc1ccccc1OC(=O)c1ccc(Cl)cc1)c1ccc(Cl)cc1	n	n	n	n	n	x	x	x	x
Cc1ccc(S(=O)(=O)Nc2ccc(NC(=O)Nc3ccc(F)cc3F)cc2)cc1	n	n	n	n	20	n	n	x	x
COc1ccc(Oc2c(Br)cnn(Cc3cccc4ccccc34)c2=O)cc1	n	n	n	x	n	x	x	x	x
Cc1ccc(NS(=O)(=O)c2ccc(N3CCN(c4ccc(O)cc4)CC3)c([N+](=O)[O-])c2)c(C)c1	10	n	n	n	20	n	n	32	19
COc1cccc(OCCn2cccc2/C=C2/C(=N)N3OC(C)=CC3=NC2=O)c1	n	n	n	n	n	x	x	x	x
Cc1cc(NC(=O)CSc2nnc(-c3ccccc3)n2Cc2ccco2)no1	n	n	n	n	n	x	x	x	x
Cc1ccc(NC(=O)c2cc(S(=O)(=O)NCCc3ccccc3)ccc2F)cc1Cl	15.7	n	n	n	22.9	n	n	23.9	14.3
C[C@@H]1CN([C@H](C)CO)C(=O)CCCn2cc(nn2)CO[C@H]1CN(C)S(=O)(=O)c1cn(C)cn1	n	n	n	x	n	x	x	x	x
Cc1ccc(S(=O)(=O)N2CCCCC2)cc1NC(=O)COC(=O)Cc1cccc2ccccc12	n	n	n	n	20	n	n	x	x
CCOc1ccc(NS(=O)(=O)c2ccc(N)cc2)cc1	n	n	n	n	n	x	x	x	x
C[C@@H]1CN([C@@H](C)CO)C(=O)CCCn2cc(nn2)CO[C@H]1CN(C)C(=O)Nc1ccccc1	n	n	n	x	n	x	x	x	x
COc1ccc([C@@H]2[C@@H]3C(=O)N(C(C)(C)C)C(=O)[C@@H]3[C@]3(Cc4ccc(Cl)cc4)C(=O)N(c4ccc(OC)cc4)C(=O)N23)cc1	n	n	n	n	20.8	n	n	x	x
Cc1ccc(N(C)S(=O)(=O)c2c[nH]c3ccc([N+](=O)[O-])cc23)cc1	n	n	n	n	n	x	x	x	x

Screening data deposited in PubChem by several laboratories.
